Reference: ChEMBL document CHEMBL5230171, “Expanding the structure-activity relationships of alkynyl diphenylurea scaffold as promising antibacterial agents” (RSC Med Chem, 2023)
Converted amounts (≈) assume the structure as drawn. The source made the active and inactive calls.

Experiments:
Staphylococcus aureus [1] = experiment: Antibacterial activity against methicillin resistant Staphylococcus aureus 123 assessed as inhibition of bacterial growth incubated for 18 to 20 hrs by CLSI protocol based broth microdilution method; assay type: functional; conditions: time 18-20 hrs
In short: (§1)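 Broth microdilution against staphylococcal clinical isolates. Each strain was prepared as a 0.5 McFarland suspension and diluted in cation-adjusted Mueller Hinton broth to ~5 × 10^5 CFU mL−1. Serial dilutions of test agents in DMSO stock were incubated with the bacteria, and the MIC was recorded.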

Staphylococcus aureus [2] = experiment: Antibacterial activity against methicillin resistant Staphylococcus aureus 119 assessed as inhibition of bacterial growth incubated for 18 to 20 hrs by CLSI protocol based broth microdilution method; assay type: functional; conditions: time 18-20 hrs; in short: as §1
Staphylococcus aureus [3] = experiment: Antibacterial activity against methicillin resistant Staphylococcus aureus 385 assessed as inhibition of bacterial growth incubated for 18 to 20 hrs by CLSI protocol based broth microdilution method; assay type: functional; conditions: time 18-20 hrs; in short: as §1
Staphylococcus aureus [4] = experiment: Antibacterial activity against methicillin resistant Staphylococcus aureus 386 assessed as inhibition of bacterial growth incubated for 18 to 20 hrs by CLSI protocol based broth microdilution method; assay type: functional; conditions: time 18-20 hrs; in short: as §1
Staphylococcus aureus [5] = experiment: Antibacterial activity against vancomycin resistant Staphylococcus aureus 10 assessed as inhibition of bacterial growth incubated for 18 to 20 hrs by CLSI protocol based broth microdilution method; assay type: functional; conditions: time 18-20 hrs; in short: as §1
Staphylococcus aureus [6] = experiment: Antibacterial activity against vancomycin resistant Staphylococcus aureus 9 assessed as inhibition of bacterial growth incubated for 18 to 20 hrs by CLSI protocol based broth microdilution method; assay type: functional; conditions: time 18-20 hrs; in short: as §1
[7] = test system: Staphylococcus epidermidis; experiment: Antibacterial activity against Staphylococcus epidermidis 101 assessed as inhibition of bacterial growth incubated for 18 to 20 hrs by CLSI protocol based broth microdilution method; assay type: functional; conditions: time 18-20 hrs
In short: (§2)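 Staphylococcal and E. coli strains were diluted from a 0.5 McFarland suspension in cation-adjusted Mueller Hinton broth to ~5 × 10^5 CFU mL−1. They were incubated with serial dilutions of test agent in broth microdilution, and the MIC was recorded.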

Streptococcus pneumoniae [8] = experiment: Antibacterial activity against Streptococcus pneumoniae 700677 assessed as inhibition of bacterial growth incubated for 18 to 20 hrs by CLSI protocol based broth microdilution method; assay type: functional; conditions: time 18-20 hrs
In short: (§3)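 Streptococci were diluted from a 0.5 McFarland suspension in cation-adjusted Mueller Hinton broth with 5% lysed horse blood. They were incubated with serial dilutions of test agent in broth microdilution, and the MIC was recorded.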

Streptococcus pneumoniae [9] = experiment: Antibacterial activity against Streptococcus pneumoniae 51916 assessed as inhibition of bacterial growth incubated for 18 to 20 hrs by CLSI protocol based broth microdilution method; assay type: functional; conditions: time 18-20 hrs; in short: as §3
Streptococcus pyogenes = experiment: Antibacterial activity against Streptococcus pyogenes MGAS 9882 assessed as inhibition of bacterial growth incubated for 18 to 20 hrs by CLSI protocol based broth microdilution method; assay type: functional; conditions: time 18-20 hrs; in short: as §3
Streptococcus mutans = experiment: Antibacterial activity against Streptococcus mutans 25175 assessed as inhibition of bacterial growth incubated for 18 to 20 hrs by CLSI protocol based broth microdilution method; assay type: functional; conditions: time 18-20 hrs; in short: as §3
Enterococcus faecalis = experiment: Antibacterial activity against Enterococcus faecalis 51299 assessed as inhibition of bacterial growth incubated for 18 to 20 hrs by CLSI protocol based broth microdilution method; assay type: functional; conditions: time 18-20 hrs
In short: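 Enterococci and L. monocytogenes were diluted from a 0.5 McFarland suspension in TSB. They were incubated with serial dilutions of test agent in broth microdilution, and the MIC was recorded.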

Staphylococcus aureus [10] = experiment: Antibacterial activity against methicillin resistant Staphylococcus aureus 123 assessed as inhibition of bacterial growth at 0.5 ug/ml incubated for 18 to 20 hrs by CLSI protocol based broth microdilution method; assay type: functional, organism-based; conditions: dose 0.5 µg/ml, time 18-20 hrs
Staphylococcus aureus [11] = experiment: Antibacterial activity against methicillin resistant Staphylococcus aureus 384 assessed as inhibition of bacterial growth at 0.5 ug/ml incubated for 18 to 20 hrs by CLSI protocol based broth microdilution method; assay type: functional, organism-based; conditions: dose 0.5 µg/ml, time 18-20 hrs
Staphylococcus aureus [12] = experiment: Antibacterial activity against methicillin resistant Staphylococcus aureus 385 assessed as inhibition of bacterial growth at 0.5 ug/ml incubated for 18 to 20 hrs by CLSI protocol based broth microdilution method; assay type: functional, organism-based; conditions: dose 0.5 µg/ml, time 18-20 hrs
Staphylococcus aureus [13] = experiment: Antibacterial activity against methicillin resistant Staphylococcus aureus 386 assessed as inhibition of bacterial growth at 0.5 ug/ml incubated for 18 to 20 hrs by CLSI protocol based broth microdilution method; assay type: functional, organism-based; conditions: dose 0.5 µg/ml, time 18-20 hrs
Staphylococcus aureus [14] = experiment: Antibacterial activity against vancomycin resistant Staphylococcus aureus 12 assessed as inhibition of bacterial growth at 0.5 ug/ml incubated for 18 to 20 hrs by CLSI protocol based broth microdilution method; assay type: functional, organism-based; conditions: dose 0.5 µg/ml, time 18-20 hrs
Staphylococcus aureus [15] = experiment: Antibacterial activity against vancomycin resistant Staphylococcus aureus 9 assessed as inhibition of bacterial growth at 0.5 ug/ml incubated for 18 to 20 hrs by CLSI protocol based broth microdilution method; assay type: functional, organism-based; conditions: dose 0.5 µg/ml, time 18-20 hrs
Staphylococcus aureus [16] = experiment: Antibacterial activity against methicillin sensitive Staphylococcus aureus 107 assessed as inhibition of bacterial growth at 0.5 ug/ml incubated for 18 to 20 hrs by CLSI protocol based broth microdilution method; assay type: functional, organism-based; conditions: dose 0.5 µg/ml, time 18-20 hrs; in short: as §2
Staphylococcus aureus [17] = experiment: Antibacterial activity against methicillin sensitive Staphylococcus aureus 6538 assessed as inhibition of bacterial growth at 0.5 ug/ml incubated for 18 to 20 hrs by CLSI protocol based broth microdilution method; assay type: functional, organism-based; conditions: dose 0.5 µg/ml, time 18-20 hrs; in short: as §2
Staphylococcus aureus [18] = experiment: Induction of drug resistance in methicillin resistant Staphylococcus aureus NRS384 USA300 assessed as change in MIC measured after 4 passages by broth microdilution method; assay type: functional, organism-based
In short: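 Multi-step resistance in MRSA USA300 over 14 consecutive passages, with rifampicin as the control antibiotic. The MIC was determined by broth microdilution at each passage. Resistance was defined as a greater than four-fold rise over the initial MIC.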

Staphylococcus aureus [19] = experiment: Post antibiotic effect against methicillin resistant Staphylococcus aureus NRS384 USA300 assessed as time required for 1 log10 increase in CFU at 5 times of MIC incubated for 2 hrs followed by replacement with drug free medium and measured after 18-24 hrs; assay type: functional
In short: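 MRSA USA300 at ~10^6 CFU mL−1 was exposed for 2 h to 5× MIC of test agent, with vancomycin or DMSO as controls. Drug was removed by 1:1000 dilution in fresh TSB. Cultures were incubated at 37 °C with 180 rpm shaking and sampled hourly for 8 h, with viable counts on MSA read after 18–24 h. PAE = T − C, where T and C are the times for a 1 log10 rise in the test and control cultures.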

Staphylococcus aureus [20] = experiment: Antibacterial activity against methicillin resistant Staphylococcus aureus NRS384 USA300 infected in Balb/c mouse model of skin infection assessed as healing administered topically twice daily for three consecutive days from day 4 to 6 and measured 24 hrs post last dose; assay type: functional, organism-based; conditions: route top, time 4.0 day
In short: (§4)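 Mice were anesthetized with 2,2,2-tribromoethanol and injected subcutaneously with 100 μL containing 2 × 10^9 CFU MRSA USA300 in 0.5% HPMC in saline. Topical treatment used a petroleum jelly vehicle, with a fusidic acid positive control. Lesions were photographed 24 h after the last dose. A ~1.5 cm2 skin patch (homogenized in 1 mL saline) and the spleen (in 0.5 mL) were serially diluted and plated on MSA at 37 °C overnight for CFU.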

Staphylococcus aureus [21] = experiment: Antibacterial activity against methicillin resistant Staphylococcus aureus NRS384 USA300 infected in Balb/c mouse model of skin infection assessed as reduction in bacterial burden in skin lesions administered topically twice daily for three consecutive days from day 4 to 6 and measured 24 hrs post last dose; assay type: functional; conditions: route top; time 4 day; in short: as §4
Staphylococcus aureus [22] = experiment: Antibacterial activity against methicillin resistant Staphylococcus aureus NRS384 USA300 infected in Balb/c mouse model of skin infection assessed as reduction in bacterial burden in spleen administered topically twice daily for three consecutive days from day 4 to 6 and measured 24 hrs post last dose; assay type: functional; conditions: route top; time 4 day; in short: as §4

`C/C(=N\NC(=N)N)c1ccc(NC(=O)Nc2ccc(C#Cc3ccccc3)cc2)cc1` was tested, and the MIC (Staphylococcus aureus [1]) was 0.5 µg/mL (≈ 1.22 µM), the MIC (Staphylococcus aureus [2]) was 0.5 µg/mL (≈ 1.22 µM) and the MIC (Staphylococcus aureus [3]) was 0.5 µg/mL (≈ 1.22 µM). It also gave an MIC (Staphylococcus aureus [4]) of 0.5 µg/mL (≈ 1.22 µM), an MIC (Staphylococcus aureus [5]) of 0.5 µg/mL (≈ 1.22 µM) and an MIC (Staphylococcus aureus [6]) of 0.5 µg/mL (≈ 1.22 µM). The MIC [7] was 0.5 µg/mL (≈ 1.22 µM), the MIC (Streptococcus pneumoniae [8]) was 0.5 µg/mL (≈ 1.22 µM) and the MIC (Streptococcus pneumoniae [9]) was 0.5 µg/mL (≈ 1.22 µM). It also gave an MIC (Streptococcus pyogenes) of 0.5 µg/mL (≈ 1.22 µM), an MIC (Streptococcus mutans) of 0.5 µg/mL (≈ 1.22 µM) and an MIC (Enterococcus faecalis) of 0.5 µg/mL (≈ 1.22 µM). The Activity (Staphylococcus aureus [10]) was “Active”, the Activity (Staphylococcus aureus [11]) was “Active” and the Activity (Staphylococcus aureus [12]) was “Active”. The Activity (Staphylococcus aureus [13]) was “Active”, the Activity (Staphylococcus aureus [14]) was “Active” and the Activity (Staphylococcus aureus [15]) was “Active”. The Activity (Staphylococcus aureus [16]) was “Active”, the Activity (Staphylococcus aureus [17]) was “Active” and the Activity (Staphylococcus aureus [18]) was “inactive”. For the same compound, the Time (Staphylococcus aureus [19]) was 5 h, the Activity (Staphylococcus aureus [20]) was “Active” and the Activity (Staphylococcus aureus [21]) was 0.5 log10CFU/ml. For the same compound, the Activity (Staphylococcus aureus [22]) was greater than 1 log10CFU/ml.
